This is an account of results in PubChem BioAssay.

Test [1] in a line: inhibitors of TNFa-induced NFkB p65 translocation, primary screen, imaging, HUVEC, MLSMR starter and 10KST1 sets (AID 438;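 active = inhibition above 20% together with a positive visual image hit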;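 also: compound added about 3h40 before a 20 min TNFalpha stimulation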;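 as to inhibition: signal is the nuclear over cytoplasmic p65 intensity ratio per well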). To be noted: HUVEC TNFa-induced p65 nuclear translocation; cell count: measured here: nuclei count (cytotoxicity indicator), at 2.08 µM; inhibition: at 2 µM, stronger effect = higher value, 0% TNFa-plus-vehicle, 100% no-TNFa wells.
Test [2] is described as follows: inhibitors of E-selectin induction by TNFa, primary screen, imaging, HUVEC, immunofluorescence, MLSMR starter and 10KST1 sets (AID 487;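 active = visually confirmed hit in the image check and inhibition above 20%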;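 as to inhibition: signal is fraction of cell area covered by stained E-selectin grains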;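 as to nuclei count: 100% = median nuclei count of all wells on the same plate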). To be noted: HUVEC TNFalpha-induced E-selectin immunofluorescence imaging, at 2 µM; inhibition: stronger effect = higher value; nuclei count: measured here: cell number, toxicity.
The nature of test [3]: DUSP6 inhibitors restoring Erk phosphorylation by chemical complementation, primary imaging in DUSP6-transfected HeLa (AID 609).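 As to inhibition: phospho-Erk level distribution per well compared with pooled transfected vehicle control wells.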 The settings on record: HeLa MKP-3 transfected, phospho-Erk imaging KS statistic, at 10 µM, cells stimulated with TPA for 15 min.
Test [4] has as its target Dual specificity protein phosphatase 6 (Homo sapiens) (UniProt Q16828). The test is described as above. To be noted: HeLa MKP-3 transfected, phospho-Erk imaging KS statistic; at 10 µM; stronger effect = higher value; cells stimulated with TPA for 15 min.
Test [5] concerns the target Voltage-gated potassium channel subunit beta-2 (Rattus norvegicus) (UniProt P62483). The test is described as follows: KvBeta enzyme negative modulators, primary screen, biochemical, NADPH fluorescence (AID 622;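 active = fluorescence slope higher than the sample average by over 3 SD, cut at about -0.22 in these data, passing the limit was not always enough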;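 also: slope of raw intensity against log time taken from 70 to 1610 s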). The settings on record: recombinant KvBeta, 4-cyanobenzaldehyde reduction, at 10 µM, stronger effect = higher value.
Test [6] has the same target. The test is described as follows: KvBeta positive modulators, primary screen, biochemical, NADPH fluorescence (AID 623;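 active = NADPH fluorescence slope more negative than the mean of all samples by about 3 SD, 99.7% confidence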;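 also: fluorescence intensity change per second fitted from 20 to 320 s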). The settings on record: Recombinant KvBeta, NADPH fluorescence decrease slope, 10 min; at 10 µM; stronger effect = lower value.
In test [7] the target is Muscarinic acetylcholine receptor M4 (Homo sapiens) (UniProt P08173). The test is described as follows: compounds altering M4/GIRK thallium flux, either direction, primary screen, M4 allosteric agonist project, cell-based, HEK293 M4/GIRK, BTC-AM (AID 625;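 active = fluorescence slope after compound addition differing from the mean of all tested samples at 99.7% confidence, mostly higher but some lower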;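 also: thallium influx through GIRK channels coupled to M4 in HEK293 cells with BTC-AM dye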). To be noted: at 10 µM, actives lie on both sides. In short, it runs like this: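 assay system = HEK293 cells with M4 receptor and GIRK channels | medium = pH 7.3 thallium assay buffer | doses = 10 µM final, single point | timing = cells overnight at 37 °C, BTC-AM loading 1 h, reads 2 min total | signal = BTC-AM fluorescence, 1 Hz kinetic reads | read-out = post-addition slope, 15–24 s, of baseline-normalized fluorescence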
Chain of Muscarinic acetylcholine receptor M4 (Homo sapiens) (P08173 whole entry, looked up): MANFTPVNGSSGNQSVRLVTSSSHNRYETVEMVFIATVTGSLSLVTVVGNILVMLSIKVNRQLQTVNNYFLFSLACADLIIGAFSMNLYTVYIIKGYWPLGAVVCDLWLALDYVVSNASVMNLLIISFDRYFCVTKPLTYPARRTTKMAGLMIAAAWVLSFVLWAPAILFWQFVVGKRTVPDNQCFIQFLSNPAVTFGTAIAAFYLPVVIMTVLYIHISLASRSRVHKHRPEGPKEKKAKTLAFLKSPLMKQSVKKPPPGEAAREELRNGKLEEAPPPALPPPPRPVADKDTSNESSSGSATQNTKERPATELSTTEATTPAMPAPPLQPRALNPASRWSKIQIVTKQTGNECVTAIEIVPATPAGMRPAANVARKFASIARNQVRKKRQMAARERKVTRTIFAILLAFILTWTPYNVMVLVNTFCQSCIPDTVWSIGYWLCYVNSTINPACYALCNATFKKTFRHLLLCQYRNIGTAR

The nature of test [8]: inhibitors of larval lipid processing in zebrafish, primary screen, whole organism, PED6 fluorescence, gall bladder and intestine (AID 686;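 active = a full or partial loss of lipid-probe fluorescence in the fish gall bladder, intestine or both, judged by eye; inactive = no fluorescence loss, or compound toxic to the fish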;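 also: larvae 5 to 7 days old with five fish per well; signal comes from phospholipase A2 cleavage of quenched PED6 carried via bile; overnight exposure to compound and PED6 before scoring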). The settings on record: Zebrafish larvae PED6 lipid processing, fluorescence scoring; screened at 20 µM (by protocol). In short, it runs like this: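 Also added: quenched phospholipase substrate PED6, 100 nM final, ingested by larvae; System: zebrafish larvae, 5-7 d; Quantity: 5 larvae per well; Compound: 20 µM single dose; Schedule: overnight compound and PED6 incubation; Read-out: visual per-well fluorescence inhibition score; Measured by: By-eye fluorescence microscopy; Medium: E3.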

The nature of test [9]: inhibitors of Chlamydomonas gravitaxis, primary screen, whole organism, Chlamydomonas reinhardtii, WT vs cilia-less mutant, absorbance, 96-well (AID 463189;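 active = inhibition at or above 50% relative to wild type and mutant plate controls; inactive = inhibition below 50%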;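 also: 0% = wild type cc124 cells in DMSO and 100% = ciliumless bld1 mutant cells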). The settings on record: OD600 absorbance, 2 days, at 10 µM, stronger effect = higher value.
Setting [10] is: measured here: cell density z-score.
Setting [11] is: measured here: nuclear c-Myc green intensity z-score.
[12] abbreviates: measured here: nuclear pErk red intensity z-score, stronger effect = higher value.

Structures are written as SMILES. Calls of active or inactive are those of the source.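 The calls were made as follows, unless noted: active = compounds giving at least 50% inhibition in the cell-based MKP-3 phosphatase rescue imaging test; inactive = the rest.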

Chain of Dual specificity protein phosphatase 6 (Homo sapiens) (Q16828 whole entry, looked up): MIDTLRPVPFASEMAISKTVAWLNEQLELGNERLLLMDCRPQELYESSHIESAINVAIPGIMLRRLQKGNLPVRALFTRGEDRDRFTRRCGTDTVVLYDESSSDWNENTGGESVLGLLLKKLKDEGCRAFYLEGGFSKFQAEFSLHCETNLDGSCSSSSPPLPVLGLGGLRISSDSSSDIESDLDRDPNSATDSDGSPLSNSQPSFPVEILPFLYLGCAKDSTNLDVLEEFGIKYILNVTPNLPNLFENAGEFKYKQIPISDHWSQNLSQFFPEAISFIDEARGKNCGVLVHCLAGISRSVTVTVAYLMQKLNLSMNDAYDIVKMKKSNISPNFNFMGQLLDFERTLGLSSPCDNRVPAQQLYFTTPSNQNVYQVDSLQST
Chain of Voltage-gated potassium channel subunit beta-2 (Rattus norvegicus) (P62483 whole entry, looked up): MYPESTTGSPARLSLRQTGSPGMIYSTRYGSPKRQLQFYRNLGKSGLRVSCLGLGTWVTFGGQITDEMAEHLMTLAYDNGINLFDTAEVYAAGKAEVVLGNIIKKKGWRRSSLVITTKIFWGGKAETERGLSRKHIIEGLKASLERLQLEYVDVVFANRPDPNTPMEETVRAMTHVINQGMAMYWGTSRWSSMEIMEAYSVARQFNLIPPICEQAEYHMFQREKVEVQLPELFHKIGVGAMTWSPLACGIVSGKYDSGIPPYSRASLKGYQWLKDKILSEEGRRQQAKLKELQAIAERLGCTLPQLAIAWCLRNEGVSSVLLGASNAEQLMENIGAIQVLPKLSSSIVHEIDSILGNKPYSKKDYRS

For `CCCCCOc1ccc(C(=O)NCC(=O)NCC(=O)OCC)cc1`, the cell count in test [1] stood at 715. Further, the inhibition – broadly, the relative decrease from the control value, in per cent – was 9.7% (inactive) in [1], -113% (inactive) in test [2], 1.63% (inactive) in test [4] and -5.95% (inactive) in test [9]. In [2], this compound displayed a nuclei count of 150%. The z-score was -0.426 in test [3] (setting [10]), -0.0633 in test [3] (setting [11]) and -0.949 in [3] (setting [12]). Also, the results for the fluorescence slope in test [5] and in test [7] were -0.417 (inactive) and 0.00389 (inactive), respectively. In addition, the NADPH fluorescence slope in test [6] is -6e-05 (inactive). In test [8], the result was inactive.
As to `CC(=O)[C@H]1[C@@H]2C(=O)N(c3cccc(Cl)c3)C(=O)[C@@H]2[C@H]2c3ccccc3C=CN21`, the cell count in test [1] was 652. Besides, the inhibition in [1] is 0% (inactive); in test [2], 5.3% (inactive); in [4] it was -2.47% (inactive); in [9], 18.1% (inactive). For the same compound, the nuclei count in test [2] is 144%. Moreover, the results for the z-score in [3] (setting [10]), in [3] (setting [11]) and in test [3] (setting [12]) were 0.229, 0.26 and -0.893, respectively. Moreover, the fluorescence slope in test [5] was -0.495 (inactive); in test [7], 0.00696 (inactive). Moreover, in test [6], the NADPH fluorescence slope was -3.6e-05 (inactive). The call in test [8] was inactive.
Regarding `CCOC(=O)c1[nH]c2ccc(OC)cc2c1NC(=O)CCN1CCc2ccccc2C1`, in test [1], the cell count was determined as 515. The inhibition in [1] is -5.3% (inactive); in test [2], -124% (inactive); in [4] it was 3.42% (inactive); in test [9], -5.17% (inactive). The same compound had a nuclei count in test [2] of 136%. Also, the z-score in test [3] (setting [10]) was -0.0545; in test [3] (setting [11]), -2.02; in [3] (setting [12]), 1.46. Moreover, the fluorescence slope in [5] was -0.323 (inactive); in [7], 0.00491 (inactive). Moreover, the NADPH fluorescence slope in [6] was -3.8e-05 (inactive). Further, in test [8], the result was inactive.
Turning to `Cc1nn(CCO)c2c1C(=O)CCC2`, the cell count in test [1] stood at 514. Moreover, the inhibition in test [1] was -5.8% (inactive); in test [2], -16.6% (inactive); in test [4] it was 5.95% (inactive); in test [9], -6.32% (inactive). Besides, the nuclei count in [2] was found to be 166%. Further, the z-score in test [3] (setting [10]) is 1.33; in [3] (setting [11]) it was -0.18; in [3] (setting [12]), -0.238. In addition, the fluorescence slope was -0.382 (inactive) in test [5] and 0.00488 (inactive) in test [7]. Besides, the NADPH fluorescence slope in [6] was -2.1e-05 (inactive). Moreover, in test [8], the result was inactive.
`c1ccc(-n2c(Cc3cccnc3)nc3cnccc32)cc1`: the cell count in [1] turned out to be 581. The inhibition in test [1] is -2.4% (inactive); in test [2], 48.6% (inactive); in [4], -6.48% (inactive); in test [9], 1.93% (inactive). The compound also showed a nuclei count in test [2] of 107%. Moreover, the z-score in [3] (setting [10]) was -0.422; in test [3] (setting [11]) it was -1.1; in test [3] (setting [12]), -1.28. In addition, the fluorescence slope in test [5] is -0.468 (inactive); in test [7], 0.00562 (inactive). Moreover, the NADPH fluorescence slope in test [6] is -5.8e-05 (inactive). The outcome in test [8] was inactive.
`CCSc1nnc(NC(=O)C(C(F)(F)F)C(F)(F)F)s1`: in test [1], the cell count is 702. The inhibition in test [1] is -5% (inactive); in test [2], -40.7% (inactive); in test [4], -0.233% (inactive); in test [9] it was 21.1% (inactive). This compound also had a nuclei count in [2] of 146%. The figures for the z-score in test [3] (setting [10]), in test [3] (setting [11]) and in [3] (setting [12]) were -0.0594, -1.31 and -1.04, respectively. Also, the fluorescence slope was -0.449 (inactive) in [5] and 0.00555 (inactive) in [7]. Further, the NADPH fluorescence slope in test [6] was -4.7e-05 (inactive). For the same compound, the result in [8] was inactive.
In the case of `Cn1c(Cl)nc2c1c(=O)n(Cc1cccc(Br)c1)c(=O)n2C`, the cell count in test [1] is 691. Besides, the inhibition is -8.5% (inactive) in [1], -97.4% (inactive) in test [2], 3.97% (inactive) in test [4] and -10.8% (inactive) in [9]. The compound further yielded a nuclei count in [2] of 169%. The z-score in test [3] (setting [10]) is -1.75; in [3] (setting [11]), 0.296; in test [3] (setting [12]), 0.815. Also, the fluorescence slope in [5] was -0.507 (inactive); in test [7], 0.00593 (inactive). The NADPH fluorescence slope in test [6] is -1.8e-05 (inactive). Moreover, the outcome in [8] was inactive.
In the case of `COC(=O)c1ccc(Cn2c(O)c(N=O)c3ccccc32)o1`, the cell count in test [1] amounted to 485. For the same compound, the inhibition in test [1] is 2% (inactive); in [2] it was -36.4% (inactive); in test [4], 7.42% (inactive); in test [9], -9.22% (inactive). Also, in [2], the nuclei count was 122%. Also, the z-score is -2.02 in test [3] (setting [10]), 0.422 in test [3] (setting [11]) and -1.72 in test [3] (setting [12]). In addition, the results for the fluorescence slope in test [5] and in test [7] were -0.493 (inactive) and 0.00432 (inactive), respectively. Further, the NADPH fluorescence slope in test [6] was -7e-05 (inactive). Besides, in [8], the compound was called inactive.
Regarding `CCCCOc1ccc(C(=O)N2CCCC2C(=O)O)cc1` (centres undefined), the cell count in [1] was 675. In addition, the inhibition is 2.7% (inactive) in test [1], 22.4% (inactive) in test [2], -13.3% (inactive) in test [4] and 7.22% (inactive) in test [9]. Also, in test [2], the nuclei count was 146%. Moreover, the figures for the z-score in test [3] (setting [10]), in test [3] (setting [11]) and in test [3] (setting [12]) were 0.371, 0.251 and 0.422, respectively. Further, the fluorescence slope was -0.458 (inactive) in [5] and 0.00494 (inactive) in [7]. In test [6], the NADPH fluorescence slope was -4.7e-05 (inactive). Besides, the outcome in test [8] was inactive.
`COc1cccc(C2/C(=C(\O)c3ccc4c(c3)OCCO4)C(=O)C(=O)N2CCCN(C)C)c1OC` (centres undefined): the cell count in [1] worked out at 396. For the same compound, the inhibition was 1.1% (inactive) in test [1], -21.2% (inactive) in test [2], -6.86% (inactive) in test [4] and 18.1% (inactive) in test [9]. Further, the nuclei count in test [2] worked out at 174%. Further, the z-score is 0.231 in test [3] (setting [10]), -0.342 in test [3] (setting [11]) and 2 in test [3] (setting [12]). In addition, the fluorescence slope is -0.452 (inactive) in test [5] and 0.00452 (inactive) in test [7]. In addition, the NADPH fluorescence slope in test [6] was -9.9e-05 (inactive). Further, the compound was called inactive in [8].
As to `NC(=O)CSc1nnc2n(-c3ccccc3)c(=O)c3c4c(sc3n12)CCCCC4`, in [1], the cell count came out at 376. Also, the inhibition is -1.4% (inactive) in test [1], -45.3% (inactive) in test [2], -2.59% (inactive) in test [4] and 7.56% (inactive) in test [9]. The nuclei count in test [2] turned out to be 193%. In addition, the z-score was -0.963 in test [3] (setting [10]), 1.04 in test [3] (setting [11]) and 0.285 in [3] (setting [12]). Further, the fluorescence slope is -0.51 (inactive) in [5] and 0.00448 (inactive) in [7]. Moreover, in [6], the NADPH fluorescence slope was -0.000119 (inactive). In addition, the outcome in test [8] was inactive.
Turning to `COc1cccc(CNc2ncc(Br)cc2Br)c1O`, the cell count in [1] was determined as 474. Besides, the inhibition in test [1] is -5.4% (inactive); in test [2], -263% (inactive); in test [4], -5.62% (inactive); in test [9], 5.51% (inactive). The nuclei count in [2] amounted to 170%. Besides, the results for the z-score in test [3] (setting [10]), in [3] (setting [11]) and in [3] (setting [12]) were -1.34, 0.935 and 2.04, respectively. In addition, the fluorescence slope was -0.439 (inactive) in test [5] and 0.0052 (inactive) in test [7]. For the same compound, in test [6], the NADPH fluorescence slope is -4.8e-05 (inactive). Besides, in test [8], the outcome was inactive.
With `CCOC(=O)CCNc1n[nH]c(=O)[nH]c1=O`, in test [1], the cell count is 611. The inhibition is 29.6% (active) in test [1], -2.5% (inactive) in test [2], 15.5% (inactive) in test [4] and -1.35% (inactive) in [9]. The same compound registered a nuclei count in [2] of 107%. The z-score in [3] (setting [10]) is 0.833; in test [3] (setting [11]) it was 0.318; in test [3] (setting [12]), -1.89. In addition, the fluorescence slope in [5] was -0.497 (inactive); in [7], 0.00518 (inactive). For the same compound, in [6], the NADPH fluorescence slope was -1.9e-05 (inactive). The compound was classed as inactive in test [8].
